A selection: hits, their analogues and other compounds. The true share with any hit is near 2.9%.
Vif imaging: inhibitors of HIV Vif | inhibition, % at 7.49 µM | 340,000 tested, 0.35% active | AID 602346 | HEK293T cells, Vif self-association by quenched fluorescence, imaging, 24 h; in the data active means inhibition above about 50%, passing the limit was not always enough
PGC1a acetyl inh: modulators of PGC1a acetylation. U2OS PGC1a acetylation, AlphaScreen anti-acetyl-lysine; with virally co-expressed GCN5 acetyltransferase. inhibition, % at 15.6 µM. 350,000 tested, 0.17% active;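 active means every replicate shows inhibition of at least 40%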;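 further: 0% = neutral control wells and 100% = positive control wells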
FGF22 binding: shifts melting point of recombinant human FGF22. recombinant FGF22 thermal shift, SYPRO orange fluorescence; percent of sucrose octasulfate shift, DMSO zero. AID 651658. activity (Tm shift, normalised), % at 9.99 µM. 340,000 tested, 1.5% active. Q9HCT0;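 active means mean Tm shift, scaled 0 neutral to 100 positive control, at about 1.3% or above, every replicate too, limit read from the data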
Target sequence (Q9HCT0 whole entry, looked up): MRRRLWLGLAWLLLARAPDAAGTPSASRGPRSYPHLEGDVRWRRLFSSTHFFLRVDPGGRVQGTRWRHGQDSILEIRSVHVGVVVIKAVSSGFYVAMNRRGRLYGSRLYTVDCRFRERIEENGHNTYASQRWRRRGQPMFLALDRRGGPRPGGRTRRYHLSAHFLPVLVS
rRNA inh HTS: inhibits bacterial ribosomal RNA function over humanized ribosomes; E. coli WT GFP vs humanized-ribosome RFP mutants, fluorescence, 24 h; hits give low values; DMSO median 0, no signal -100; GFP signal change (wild-type ribosome), % (no concentration beside the values); 350,000 tested, 1.6% active;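 active means significant combined selectivity score with lowered wild-type GFP, culture density cut under 30%, mutant RFP and density less affected; inactive means any of these conditions unmet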
Cneo AK release: Cryptococcus neoformans lysis via adenylate kinase release; C. neoformans lysis, adenylate kinase release luminescence, 4 h; normalised: neutral wells 0, clomiphene wells 100; lysis activity, % at 15 µM; 360,000 tested, 0.2% active; AID 651654;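 active means mean lysis activity across replicates of at least 80%, whatever share of replicates individually reach that level; inactive means mean lysis activity below 80%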
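Material – log-phase Cryptococcus neoformans yeast cells · Input – 5 × 10^6 yeast cells/mL · Medium – fresh YPD growth medium · Doses – single compound concentration per well · Timing – static 4 h at 37 °C with compound, 1 h detection · Detection – adenylate kinase release luminescence · Read-out – signal increase indicating cell lysis · Control set – Clomiphene as positive lysis control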
PglD inh: PglD (C. jejuni) enzyme inhibition | 360,000 tested, 0.098% active | purified PglD enzyme, DTNB colorimetric CoA detection | inhibition, % at 12.5 µM | AID 602405; in the data active means inhibition above about 16%, passing the limit was not always enough
Active calls of the source: *; / = no result shown.

SMILES	Vif imaging	PGC1a acetyl inh	FGF22 binding	rRNA inh HTS	Cneo AK release	PglD inh
O=C(N[C@@H]1CC[C@@H](CC(=O)N2CCc3ccccc3C2)O[C@@H]1CO)C1CC1	/	/	0	-1	-7	6
O=C(C[C@@H]1CC[C@H]2[C@@H](COC[C@H](O)CN2C(=O)Nc2cc(Cl)cc(Cl)c2)O1)N1CCOCC1	/	-8	0	-28*	2	1
Cc1c(OC(C)C(=O)O)ccc2c(-c3ccccc3)cc(=O)oc12 (stereo not drawn)	3	5	0	1	-1	1
CSc1ccc(CNc2nnnn2C)cc1	-2	6	43*	-3	-3	-2
O=C(Cc1ccc(Cl)cc1)NC1CC1	71*	-9	1	13	3	-3
Cc1ccc(C#N)c(SCc2ccccc2F)n1	-4	-12	0	-25*	-3	-4
COc1ccc(S(=O)(=O)NNC(=O)C(=O)NNc2ccccn2)cc1	-4	0	0	-31*	-1	-3
N#Cc1c2n(c3c(=O)n(Cc4ccccc4)cnc13)CCCC2	5	9	0	-25*	-1	2
Cc1cccc(-c2ccc([C@@H]3[C@@H](CO)N4CCCCN(S(=O)(=O)c5cccs5)C[C@@H]34)cc2)c1	/	-20	-1	-1	-1	4
C/C(N)=C(/C#N)C(=O)COC(=O)c1ccccc1C(=O)c1ccc(C)cc1	7	-6	0	-21*	/	/
c1ccc(CSc2nccc(-c3ccco3)n2)cc1	0	4	0	-36*	-2	-1
C1CCC(Nc2nc3nonc3nc2N2CCSCC2)C1	4	/	0	3	/	/
Cc1ccc(-n2c(CCC(=O)O)ccc2-c2cccs2)cc1	4	0	0	-28*	-3	-1
COc1ccccc1N(C)S(=O)(=O)c1ccc(C(=O)Nc2cccc(Br)c2)cc1	-7	-30	0	-34*	0	-7
C[C@H](CO)N1C[C@H](C)[C@H](CN(C)CC2CCCCC2)Oc2ccc(NC(=O)Nc3ccc4c(c3)OCO4)cc2C1=O	/	/	0	3	83*	0
CC(=O)N1C[C@H]2[C@@H](c3ccccc31)[C@H](CO)N2C(=O)CC1CC1	/	-31	0	6	2	-2
C[C@@H]1CN([C@H](C)CO)C(=O)c2cc(-c3ccncc3)cnc2O[C@@H]1CN(C)C(=O)C1CCC1	/	4	/	2	/	/
CC=Cc1ccc2n(c1=O)C[C@@H]1[C@@H](CO)[C@H](C(=O)NCCc3ccncc3)[C@H]2N1CCC(F)(F)F (mixture of isomers)	/	/	/	2	/	/
C[C@@H]1CN([C@H](C)CO)S(=O)(=O)c2ccc(-c3cccnc3)cc2O[C@H]1CN(C)C(=O)C1CCC1	/	-12	0	0	1	1
CC[C@@]1(C(=O)OC)N[C@H](CN(C)C(=O)c2ccc(C)cc2)[C@@H]2C(=O)N(C)C(=O)[C@@H]21	11	/	44*	2	0	1
O=S(=O)(N[C@H]1CC[C@@H](CCn2cc(Cc3ccccc3)nn2)O[C@@H]1CO)c1ccccc1F	/	-6	0	-4	-3	-1
C[C@@H]1CN([C@H](C)CO)C(=O)Cc2cc(NC(=O)Nc3ccccc3)ccc2O[C@@H]1CN(C)S(=O)(=O)c1ccc(Cl)cc1	/	8	/	1	/	/
Cc1ccc2[nH]c(CN3CCC(CO)(CC4CCCCO4)CC3)c(C)c2c1 (stereo not drawn)	/	-12	43*	1	3	-5
Cc1ccc(C)c(C(=O)COC(=O)c2ccc(C)c(S(=O)(=O)N3CCOCC3)c2)c1	59*	2	0	-9	3	-2
Cc1ccc(S(=O)(=O)N2C[C@H]3C(=O)C[C@@H](c4ccccc4F)N(S(=O)(=O)c4ccc(C)cc4)[C@H]3C[C@H]2c2cccc3ccccc23)cc1	-5	8	43*	6	1	2
SMILES	Vif imaging	PGC1a acetyl inh	FGF22 binding	rRNA inh HTS	Cneo AK release	PglD inh
C[C@@H]1CN([C@H](C)CO)C(=O)c2cc(C#CC3CCCC3)cnc2O[C@@H]1CN(C)Cc1ccncc1	/	-23	0	-1	7	4
O=C(C1CC1)N1C[C@@H]2[C@H](c3ccccc31)[C@@H](CO)N2C(=O)c1cccc(F)c1	/	6	0	1	-5	1
N=c1c2c(n(Cc3ccccc3)c3c1CCC3)CCC2	-19	-3	/	/	0	-3
COc1cc(/C=C(\C#N)C(=O)N2CCc3ccccc32)ccc1O	-3	-3	0	-33*	-7	2
CCCCCCCN1C2=NCCCN2c2ccccc21	-14	-26	43*	-4	46	-3
CCOc1ccccc1OCCCC(=O)N1CCN(S(=O)(=O)c2cc(F)ccc2F)CC1	13	10	0	-20*	4	-6
CCOc1ccc2nc(NS(=O)(=O)c3ccc(NC(C)=O)cc3)sc2c1	4	0	/	/	-2	-5
O=C(Nc1cccc(-c2nc3ccccc3c(=O)o2)c1)c1ccccc1	5	4	43	-20*	/	/
C[C@H]1CN([C@@H](C)CO)C(=O)c2cc(C#CCc3ccccc3)cnc2O[C@H]1CN(C)Cc1cccnc1	/	4	0	6	2	-3
COc1ccc(CC(=O)NCC2CCCN(Cc3cccc(C(F)(F)F)c3)C2)cc1 (stereo not drawn)	11	6	0	-2	0	-12
COc1cc(C(=O)OCC(=O)Nc2cc(C)on2)c([N+](=O)[O-])cc1OC	9	10	0	6	5	-2
CN(C)N1C(=O)CC(N2CCCCC2)C1=O (stereo not drawn)	-1	/	0	-31*	-2	6
CN(C)/N=C/c1ccc(N2CCOCC2)cc1	-6	/	0	-17*	1	-2
CCCCc1ccc(NC(=O)CSc2nc3ncccc3[nH]2)cc1	-21	/	0	-26*	-1	2
C[C@@H]1CN([C@H](C)CO)C(=O)c2cc(NC(=O)Cc3cn(C)c4ccccc34)ccc2O[C@@H]1CN(C)CC1CCCCC1	/	-17	-1	2	4	-1
Cc1ccc2occ(-c3nn[nH]n3)c(=O)c2c1	-3	-8	-1	-13	-1	-2
CC(C)NC(=O)N1CCCN(c2nc3ccc(Cl)cc3s2)CC1	7	/	0	-24*	0	-2
O=C(Nc1sc2c(c1CN1CCOCC1)CCC2)c1ccc(F)cc1	-8	-6	0	/	3	1
Cn1nc(C(C)(C)C)cc1NC(=O)Nc1cc(Cl)cc(Cl)c1	-10	8	0	-20*	1	-5
COc1cccc(NC(=S)/C(=C(\[O-])c2ccc([N+](=O)[O-])cc2)[n+]2ccccc2)c1	1	2	43*	1	-2	6
Cn1cccc1C(=O)NC(=O)COC(=O)c1cc([N+](=O)[O-])ccc1Cl	6	/	0	20	/	/

High-throughput results: PubChem, Broad Institute
